Results: ChEMBL document CHEMBL4049390, “Combination of amino acid/dipeptide with ligustrazine-betulinic acid as antitumor agents” (Eur J Med Chem, 2017)
Calls of active or inactive are those of the source. No cut-off for these calls is given here.

Tests used:
HT-29 = test: Potency index, ratio of cisplatin IC50 to compound IC50 for human HT-29 cells; format: functional
How it was run: (§1)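 Ratios were calculated from MTT IC50 values (72 h exposure, A490 read-out, n = 3). Potency index = cisplatin IC50 / compound IC50. Therapeutic index = MDCK IC50 / tumour-line IC50.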

HepG2 [1] = test: Induction of apoptosis in human HepG2 cells assessed as early apoptotic cells at 3 uM after 72 hrs by Annexin-V-FITC/propidium iodide staining based flow cytometry (reference value: 3.7%); format: functional
HepG2 [2] = test: Induction of apoptosis in human HepG2 cells assessed as nuclear fragmentation at 1.5 to 6 uM after 72 hrs by Giemsa staining based fluorescent microscopic method; format: functional, cell-based
How it was run: (§2)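 HepG2 cells were seeded at 4×10^3 cells/well in 6-well plates overnight, then treated at 1.5, 3 or 6 µM for 72 h. Cells were washed in PBS, fixed in cold methanol, stained with 6% Giemsa for 5 min, rinsed with water and dried. Morphology was examined microscopically at 200×, with apoptotic cells marked in representative fields.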

HepG2 [3] = test: Induction of apoptosis in human HepG2 cells assessed as early apoptotic cells at 2 uM after 72 hrs by Annexin-V-FITC/propidium iodide staining based flow cytometry (reference value: 3.7%); format: functional
HepG2 [4] = test: Induction of apoptosis in human HepG2 cells assessed as increase in intracellular calcium level by measuring mean fluorescence intensity at 2 uM after 72 hrs by Fluo-3AM dye based flow cytometry (reference value: 1992); format: functional
How it was run: (§3)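 HepG2 cells at 1×10^5 cells/well were grown 24 h, then treated with compound for 72 h. Cells were harvested, washed in cold PBS and resuspended in HBSS containing 10 µM Fluo-3 AM for 30 min at 37 °C in the dark. Flow cytometry used 488 nm excitation; the read-out was mean fluorescence intensity against an untreated control.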

HepG2 [5] = test: Induction of apoptosis in human HepG2 cells assessed as nuclear condensation after 72 hrs by DAPI staining based fluorescent microscopic method; format: functional, cell-based
How it was run: (§4)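 HepG2 cells were plated at 4×10^3 cells/well in six-well plates and grown 12 h, then treated at 1.5, 3 or 6 µM for 72 h. Cells were washed in PBS, fixed in 4% paraformaldehyde and stained with 1 mg/mL DAPI for 1 min in the dark. Nuclei were viewed by fluorescence microscopy at 200×.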

HepG2 [6] = test: Induction of apoptosis in human HepG2 cells assessed as viable cells at 3 uM after 72 hrs by Annexin-V-FITC/propidium iodide staining based flow cytometry (reference value: 93.2%); format: functional; conditions: HepG2, 72 h, read-out: Activity
HepG2 [7] = test: Induction of apoptosis in human HepG2 cells assessed as early apoptotic cells at 4 uM after 72 hrs by Annexin-V-FITC/propidium iodide staining based flow cytometry (reference value: 3.7%); format: functional
HepG2 [8] = test: Induction of apoptosis in human HepG2 cells assessed as late apoptotic cells at 3 uM after 72 hrs by Annexin-V-FITC/propidium iodide staining based flow cytometry (reference value: 2.6%); format: functional
HepG2 [9] = test: Antiproliferative activity against human HepG2 cells after 72 hrs by MTT assay; format: functional, cell-based; conditions: HepG2, 72 h
How it was run: (§5)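 MTT assay. Log-phase cells were seeded at 3×10^3 cells/well and left overnight, then exposed to serial dilutions of compound (DMSO solutions) for 72 h in RPMI 1640 with 10% heat-inactivated FBS at 37 °C, 5% CO2. MTT (5 mg/mL, 20 µL) was added for 4 h at 37 °C and the formazan dissolved in DMSO. A490 was read. % inhibition = (1 − sample OD/control OD)×100; IC50 is the 50% growth-inhibition concentration. Triplicates, n = 3 independent experiments.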

HepG2 [10] = test: Induction of apoptosis in human HepG2 cells assessed as formation of apoptotic bodies after 72 hrs by DAPI staining based fluorescent microscopic method; format: functional, cell-based; how it was run: as §4
A549 = test: Antiproliferative activity against human A549 cells after 72 hrs by MTT assay; format: functional, cell-based; conditions: A549, 72 h; how it was run: as §5
HepG2 [11] = test: Induction of apoptosis in human HepG2 cells assessed as increase in intracellular calcium level by measuring mean fluorescence intensity at 3 uM after 72 hrs by Fluo-3AM dye based flow cytometry (reference value: 1992); format: functional; how it was run: as §3
HepG2 [12] = test: Induction of apoptosis in human HepG2 cells assessed as disruption of mitochondrial membrane potential by measuring mean fluorescence intensity after 72 hrs by Rh123 staining based flow cytometry; format: functional, cell-based
How it was run: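 Mitochondrial potential: HepG2 cells (1×10^5/well, 6-well) were grown 24 h, then exposed at 2, 3 or 4 µM for 72 h. Cells were trypsinised, washed in cold PBS and loaded with 10 µg/mL rhodamine 123 for 30 min at 37 °C. After washing, flow cytometry was run (ex 488/em 530 nm); the read-out is mean fluorescence intensity.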

MDCK = test: Antiproliferative activity against MDCK cells after 72 hrs by MTT assay; format: cell-based; conditions: Canis lupus familiaris; how it was run: as §5
HeLa [13] = test: Antiproliferative activity against human HeLa cells after 72 hrs by MTT assay; format: functional, cell-based; how it was run: as §5
HepG2 [14] = test: Induction of apoptosis in human HepG2 cells assessed as chromatin margination at 1.5 uM after 72 hrs by Giemsa staining based fluorescent microscopic method; format: functional, cell-based; how it was run: as §2
HepG2 [15] = test: Induction of apoptosis in human HepG2 cells assessed as nuclear condensation at 6 uM after 72 hrs by Giemsa staining based fluorescent microscopic method; format: functional, cell-based; how it was run: as §2
HepG2 [16] = test: Induction of apoptosis in human HepG2 cells assessed as nuclear fragmentation after 72 hrs by DAPI staining based fluorescent microscopic method; format: functional, cell-based; how it was run: as §4
HepG2 [17] = test: Induction of apoptosis in human HepG2 cells assessed as necrotic cells at 4 uM after 72 hrs by Annexin-V-FITC/propidium iodide staining based flow cytometry (reference value: 0.5%); format: functional
HeLa [18] = test: Potency index, ratio of cisplatin IC50 to compound IC50 for human HeLa cells; format: functional; how it was run: as §1
HepG2 [19] = test: Induction of apoptosis in human HepG2 cells assessed as increase in intracellular calcium level by measuring mean fluorescence intensity at 4 uM after 72 hrs by Fluo-3AM dye based flow cytometry (reference value: 1992); format: functional; how it was run: as §3
HepG2 [20] = test: Induction of apoptosis in human HepG2 cells assessed as late apoptotic cells at 2 uM after 72 hrs by Annexin-V-FITC/propidium iodide staining based flow cytometry (reference value: 2.6%); format: functional
HepG2 [21] = test: Induction of apoptosis in human HepG2 cells assessed as cell shrinkage at 1.5 uM after 72 hrs by Giemsa staining based fluorescent microscopic method; format: functional; how it was run: as §2
HepG2 [22] = test: Induction of apoptosis in human HepG2 cells assessed as late apoptotic cells at 4 uM after 72 hrs by Annexin-V-FITC/propidium iodide staining based flow cytometry (reference value: 2.6%); format: functional
HepG2 [23] = test: Induction of apoptosis in human HepG2 cells assessed as disruption of mitochondrial membrane potential by measuring mean fluorescence intensity at 3 uM after 72 hrs by Rh123 staining based flow cytometry (reference value: 26410); format: functional
HepG2 [24] = test: Induction of apoptosis in human HepG2 cells assessed as disruption of mitochondrial membrane potential by measuring mean fluorescence intensity at 2 uM after 72 hrs by Rh123 staining based flow cytometry (reference value: 26410); format: functional

C=C(C)[C@@H]1CC[C@]2(C(=O)OCc3nc(C)c(C)nc3C)CC[C@]3(C)[C@H](CC[C@@H]4[C@@]5(C)CC[C@H](OC(=O)[C@H](C)NC(=O)CNC)C(C)(C)[C@@H]5CC[C@]43C)[C@@H]12
Ratio IC50 (HT-29): 2 | Activity (HepG2 [1]): 11.3% | Activity (HepG2 [2]): Active | Activity (HepG2 [3]): 6.1% | Flu intensity (HepG2 [4]): 2743 | Activity (HepG2 [5]): Dose-dependent effect | viability at 3 µM (HepG2 [6]): 81% | Activity (HepG2 [7]): 29.9% | Activity (HepG2 [8]): 6.5% | IC50 (HepG2 [9]): 3.09 µM | Activity (HepG2 [10]): Dose-dependent effect | IC50 (A549): 3.25 µM | Flu intensity (HepG2 [11]): 3760 | Activity (HepG2 [12]): Dose-dependent effect | IC50 (MDCK): 10.8 µM | IC50 (HeLa [13]): 1.74 µM | Activity (HepG2 [14]): Active | Activity (HepG2 [15]): Active | Activity (HepG2 [16]): Dose-dependent effect | Activity (HepG2 [17]): 1% | Ratio IC50 (HeLa [18]): 2 | Flu intensity (HepG2 [19]): 6353 | Activity (HepG2 [20]): 4.8% | Activity (HepG2 [21]): Active | Activity (HepG2 [22]): 6.9% | Flu intensity (HepG2 [23]): 5411 | Flu intensity (HepG2 [24]): 6416
